Our source for the IC50 and Activity values is ChEMBL document CHEMBL1158063, “Awajanomycin, a Cytotoxic gamma-lactone-delta-lactam metabolite from marine-derived Acremonium sp. AWA16-1” (J Nat Prod, 2006).

Molecules are shown by their SMILES. Values after ≈ are worked out from the molar mass of the structure shown. Active and inactive are the calls of the source. The calls are words filed in the database; no cut-off is given here.

In test [1] the test system is A549. The test can be described thus: Cytotoxicity against human A549 cells after 72 hrs by alamar blue assay. The format is functional, cell-based. To be noted: A549, 72 h. In a few lines: (§1)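 A549 lung adenocarcinoma cells in DMEM with 10% FBS were seeded at 8 × 10^3 cells/well and preincubated 14 h at 37 °C under 5% CO2. Serially diluted samples were then added for 72 h. Alamar Blue was added for a further 4 h, and viability was read as absorbance at 590 nm.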
For orientation: Alamar Blue is a resazurin reagent that responds to reducing activity.

The subject of a further test is Escherichia coli. The test can be described thus: Antimicrobial activity against Escherichia coli IFO 3301 at 50 ug/disk after 48 hrs by paper disk method. Type of test: functional, organism-based. Summed up: (§2)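 Paper disk diffusion on nutrient broth agar plates seeded with the test strain. Sample loaded at 50 µg per 6 mm disk, air-dried, and placed on the agar surface. Growth-inhibition zone measured after 48 h incubation at 30 °C.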

For a further test, the system named is Bacillus subtilis. As to the kind of experiment: Antimicrobial activity against Bacillus subtilis IFO 3134 at 50 ug/disk after 48 hrs by paper disk method. Type of test: functional, organism-based. Summed up:
as §2

A further test concerns Staphylococcus aureus. The test can be described thus: Antimicrobial activity against Staphylococcus aureus IFO 12732 at 50 ug/disk after 48 hrs by paper disk method. Type of test: functional, organism-based. In a few lines: as §2
Test [2] relates to Leeuwenhoekiella marinoflava. The test can be described thus: Antimicrobial activity against Cytophaga marinoflava IFO 14170 at 50 ug/disk after 48 hrs by paper disk method. Type of test: functional, organism-based. In a few lines:
(§3)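 Paper disk method on marine broth agar seeded with the marine strain. Each 6 mm disk was loaded with 50 µg sample, air-dried, and laid on the plate. Inhibition zone read after 48 h at 30 °C.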

A further test has as its system Alphaproteobacteria. As to the kind of experiment: Antimicrobial activity against Alphaproteobacteria MBIC3368 at 50 ug/disk after 48 hrs by paper disk method. The format is functional, organism-based. In a few lines: as §3
A further test concerns Candida albicans. The test can be described thus: Antimicrobial activity against sCandida albicans IFO 1060 at 50 ug/disk after 48 hrs by paper disk method. The format is functional, organism-based. In a few lines: as §2
Another test has as its system Salinivibrio costicola. As to the kind of experiment: Antimicrobial activity against sSalinivibrio costicola ATCC 33508 at 50 ug/disk after 48 hrs by paper disk method. Type of test: functional, organism-based. In a few lines: as §3
Test [3] has as its system A549. As to the kind of experiment: Cytotoxicity against human A549 cells after 72 hrs up to 125 ug/mL by alamar blue assay. The format is functional, cell-based. Summed up: as §1

In turn, `CCCCCCCC(O)/C=C/[C@@H]1[C@@H]2OC(=O)[C@@]1(O)C(=O)N[C@@H]2C` (some centres undefined) [AWAJANOMYCIN] returned an IC50 in the test on A549 [1] of 27.5 µg/mL (≈ 84.5 µM). The outcome (in the test with Escherichia coli; with Bacillus subtilis; with Staphylococcus aureus; in test [2]; in the test with Alphaproteobacteria; in the test on Candida albicans) was inactive. Moreover, in the test with Salinivibrio costicola, the result was inactive.

For `CCCCCCCC(O)/C=C/[C@@H]1[C@H](O)[C@@H](C)NC(=O)[C@]1(O)C(=O)O` (some centres undefined), the result (in the test with A549 [3]; with Escherichia coli; with Bacillus subtilis; in the test with Staphylococcus aureus; in test [2]; in the test on Alphaproteobacteria) was inactive. The outcome in the test on Candida albicans and with Salinivibrio costicola was inactive.

In turn, `CCCCCCCC(O)/C=C/[C@@H]1[C@H](O)[C@@H](C)NC(=O)[C@]1(O)CO` (some centres undefined) had a half-inhibitory concentration (IC50) with A549 [1] of 46.4 µg/mL (≈ 141 µM). Further, the outcome (in the test on Escherichia coli; in the test on Bacillus subtilis; in the test on Staphylococcus aureus; in [2]; with Alphaproteobacteria; with Candida albicans) was inactive. The outcome with Salinivibrio costicola was inactive.

In general, IC50 refers to the concentration that gives 50% inhibition. A lower IC50 goes with higher potency.
